From ChEMBL document CHEMBL4732165, “Analogues of the Herbicide, N-Hydroxy-N-isopropyloxamate, Inhibit Mycobacterium tuberculosis Ketol-Acid Reductoisomerase and Their Prodrugs Are Promising Anti-TB Drug Leads” (J Med Chem, 2021)
In brackets after ≈: the same amount, converted by molar mass.

Key:
[1] = Inhibition of Slackia exigua KARI
[2] = Selectivity ratio of IC50 for Mycobacterium tuberculosis KARI to IC50 for Slackia exigua KARI
[3] = Inhibition of Mycobacterium tuberculosis KARI using 2-acetolactate as substrate preincubated for 30 mins in presence of Mg2+ and NADPH followed by substrate addition by Morrison's equation analysis
How it was run: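 0.27 μM MtKARI preincubated 30 min at 25 °C with inhibitor, 50 μM NADPH and 50 mM Mg²⁺ in 0.1 M Tris-HCl pH 8. Reaction started with 200 μM 2-acetolactate, and A340 decrease followed for 5 min. Compounds above 80% inhibition at 100 μM were retested at 1 nM−100 μM. Ki from Morrison equation fit.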

[4] = Selectivity index, ratio of MIC for antimycobacterial activity against Mycobacterium tuberculosis H37Rv in presence of BCAA to MIC for antimycobacterial activity against Mycobacterium tuberculosis H37Rv in absence of BCAA; assay type: functional
[5] = test system: Mycobacterium tuberculosis; test: Antimycobacterial activity against Mycobacterium tuberculosis H37Ra assessed as reduction in bacterial growth incubated for 5 days in presence of BCAA by resazurin dye based assay; assay type: functional; details: 120 h, time 5 day
How it was run: (§1)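 REMA as for the unsupplemented assay, but with medium supplemented with 1 mM each of leucine, isoleucine and valine. Defined minimal medium at 37 °C. Log-phase inoculum at final OD 0.001 (H37Ra) or 0.003 (H37Rv). 2-fold dilutions from 30 μM. Resazurin fluorescence (530/590 nm) read after 24 h.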

[6] = test system: RAW264.7; test: Cytotoxicity against mouse RAW264.7 cells up to 100 uM incubated for 24 to 48 hrs by MTT assay; assay type: cell-based; details: time 24-48 hrs
How it was run: (§2)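 Cells grown to 80% confluency, RAW 264.7 and HEK293 in DMEM, SW620 in RPMI, each with 10% FBS and 1 mM nonessential amino acids. Seeded at 2×10⁵ (RAW 264.7), 5×10³ (HEK293) or 2×10³ (SW620) per well and held 24−48 h at 37 °C, 5% CO2. Twofold dilutions added at 1% DMSO final, then overnight incubation. MTT 3 h, DMSO solubilisation, A570.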

[7] = test system: HEK293; test: Cytotoxicity against human HEK293 cells up to 50 uM incubated for 24 to 48 hrs by MTT assay; assay type: cell-based; details: time 24-48 hrs; how it was run: as §2
[8] = test system: Mycobacterium tuberculosis; test: Antimycobacterial activity against Mycobacterium tuberculosis H37Ra assessed as reduction in bacterial growth incubated for 5 days by resazurin dye based assay; assay type: functional; details: 120 h, time 5 day
How it was run: (§3)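 REMA in defined minimal medium (KH2PO4, Na2HPO4, L-asparagine, ferric ammonium citrate, MgSO4, CaCl2, ZnSO4, 0.1% glycerol) at 37 °C. Compounds 2-fold serially diluted from 30 μM. Fluorescence (ex 530/em 590 nm) read 24 h after resazurin.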

[9] = test system: Mycobacterium tuberculosis; test: Antimycobacterial activity against Mycobacterium tuberculosis H37Rv assessed as reduction in bacterial growth incubated for 5 days by resazurin dye based assay; assay type: functional; details: 120 h, time 5 day; how it was run: as §3
[10] = test system: SW-620; test: Cytotoxicity against human SW-620 cells up to 50 uM incubated for 24 to 48 hrs by MTT assay; assay type: cell-based; details: time 24-48 hrs; how it was run: as §2
[11] = Selectivity ratio of MIC for antimycobacterial activity against Mycobacterium tuberculosis H37Ra in presence of BCAA to MIC for antimycobacterial activity against Mycobacterium tuberculosis H37Ra in absence of BCAA; assay type: functional
[12] = test system: Mycobacterium tuberculosis; test: Antimycobacterial activity against Mycobacterium tuberculosis H37Rv assessed as reduction in bacterial growth incubated for 5 days in presence of BCAA by resazurin dye based assay; assay type: functional; details: 120 h, time 5 day; how it was run: as §1
[13] = Inhibition of Mycobacterium tuberculosis KARI expressed in Escherichia coli BL21 using 2-acetolactate as substrate in presence of NADPH by spectrophotometric analysis
[14] = Inhibition of Escherichia coli KARI using acetolactate as substrate assessed as slow and tight binding by measuring steady-state inhibition constant in presence of NADPH by spectrophotometric analysis
[15] = Inhibition of Escherichia coli KARI using acetolactate as substrate assessed as slow and tight binding by measuring initial inhibition constant in presence of NADPH by spectrophotometric analysis
[16] = test system: Mycobacterium tuberculosis; test: Potency index, ratio of IC50 for IpOHA to IC50 for test compound for inhibition of Mycobacterium tuberculosis KARI using 2-acetolactate as substrate

## O=C(O)C(=O)N(O)C1CCCCC1
[1]
  Ki: 8.5 nM
[2]
  Ratio IC50: 25
[3]
  Ki: 39.6 nM

## CCN(CC)C(=O)C(=O)O
[3]
  Ki: > 20000 nM

## CCOC(=O)C(=O)NCc1ccccc1
[3]
  Ki: > 20000 nM

## O=C(O)C(=O)NCc1ccccc1
[3]
  Ki: > 20000 nM

## CCCCCCCCCCOC(=O)C(=O)N(O)C1CCCC1
[4]
  Selectivity ratio: 6
[5]
  MIC90: 15.3 µM
[6]
  Activity: Non-Toxic
[7]
  Activity: Non-Toxic
[8]
  MIC90: 3.01 µM (≈ 0.943 µg/mL)
[9]
  MIC90: 2.45 µM (≈ 0.768 µg/mL)
[10]
  Activity: Non-Toxic
[11]
  Selectivity ratio: 3
[12]
  MIC90: 15.2 µM

## O=C(O)C(=O)N(C1CCCCC1)C1CCCCC1
[3]
  Ki: > 20000 nM

## CC(c1ccccc1)N(O)C(=O)C(=O)O (stereo not drawn)
[1]
  Ki: 193 nM
[2]
  Ratio IC50: 2
[3]
  Ki: 97.7 nM

## CCOC(=O)C(=O)N(O)C1CCN(C(=O)OC(C)(C)C)CC1
[3]
  Ki: > 20000 nM

## CCOC(=O)C(=O)N(CC)CC
[3]
  Ki: > 20000 nM

## CC(C)N(O)C(=O)C(=O)O
[13]
  Ki: 97.7 nM
[14]
  Ki: 0.09 nM
[15]
  Ki: 160 nM

## CCOC(=O)C(=O)N(O)C1CCCC1
[3]
  Ki: 32.2 nM

## CCOC(=O)C(=O)N(O)C1CCCCC1
[3]
  Ki: 1020 nM

## CCOC(=O)C(=O)N(O)C1CCNCC1
[3]
  Ki: 3080 nM

## O=C(O)CC(=O)N(O)C1CCCC1
[3]
  Ki: > 20000 nM

## CCCCCCCCOC(=O)C(=O)N(O)C1CCCC1
[4]
  Selectivity ratio: 6
[5]
  MIC90: 24.9 µM
[8]
  MIC90: 6.34 µM (≈ 1.81 µg/mL)
[9]
  MIC90: 2.32 µM (≈ 0.662 µg/mL)
[11]
  Selectivity ratio: 3
[12]
  MIC90: 18.9 µM

## COC(=O)CC(=O)N(O)C1CCCC1
[3]
  Ki: > 20000 nM

## CCCCCCCCCCCCOC(=O)C(=O)N(O)C1CCCC1
[4]
  Selectivity ratio: 6
[5]
  MIC90: 14.1 µM
[8]
  MIC90: 4.99 µM (≈ 1.7 µg/mL)
[9]
  MIC90: 2.97 µM (≈ 1.01 µg/mL)
[11]
  Selectivity ratio: 3
[12]
  MIC90: 17.2 µM

## O=C(O)C(=O)N(O)C1CCCC1
[16]
  Ratio IC50: 5
[9]
  MIC90: 219 µM (≈ 37.9 µg/mL)
[1]
  Ki: 8.5 nM
[3]
  Ki: 19.7 nM

## CCOC(=O)C(=O)N(O)C(C)c1ccccc1 (stereo not drawn)
[3]
  Ki: 152 nM

## CC(C)CNC(=O)C(=O)O
[3]
  Ki: > 20000 nM

## CCCCCCCCCCCCCCCCCCOC(=O)C(=O)N(O)C1CCCC1
[8]
  MIC90: > 30 µM

## CC(C)NC(=O)C(=O)O
[3]
  Ki: > 20000 nM

## CCOC(=O)C(=O)N(O)C(C)CC(C)C (stereo not drawn)
[3]
  Ki: 2660 nM

## CC(C)CC(C)N(O)C(=O)C(=O)O (stereo not drawn)
[3]
  Ki: 660 nM

## CCOC(=O)C(=O)N(C1CCCCC1)C1CCCCC1
[3]
  Ki: > 20000 nM

## CCCCCCOC(=O)C(=O)N(O)C1CCCC1
[8]
  MIC90: > 30 µM
